# Assay results from ChEMBL document CHEMBL1127661, “Synthesis of 2-methyl-(Z)-4-(phenylimino)naphth[2,3-d]oxazol-9-one , a monoimine quinone with selective cytotoxicity toward cancer cells” (1994).
# How the values were obtained:
# LOX IMVI [1] = experiment: In vitro tumor cell growth inhibition was reported as the concentration that reduces LOXIMVI melanoma cell growth to level at the start experiment.; type: functional, Homo sapiens
# Summary of the method: (§1)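 NCI in vitro screen covering about 60 human cell lines from eight solid tumour types and leukaemia. Results were derived from dose-response curves. TGI is the concentration that holds cell growth at the level present at the start of the experiment. Values are given as log molar concentration. The mean graph midpoint (MG-MID) is the average across all cell lines tested, with a range of TGI values.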
# MDA-MB-435 [2] = experiment: In vitro tumor cell growth inhibition was reported as the concentration that reduces MDA-MB-435 breast cancer cell growth to 50% of level at the start experiment.; type: functional; details: Homo sapiens, read-out: Log LC50 (the source's name) (converted)
# Summary of the method: (§2)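 Tested in the NCI in vitro anticancer screen, which covers about 60 human cell lines from eight solid-tumour types and leukaemia. Values were read from dose-response curves as log molar concentration. The endpoint is the concentration that reduces cell growth to 50% of the level at the start of the experiment (LC50).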
# SK-MEL-5 [3] = experiment: In vitro tumor cell growth inhibition was reported as the concentration that reduces SK-MEL-5 melanoma cell growth to 50% of level at the start experiment.; type: functional; details: Homo sapiens, read-out: Log LC50 (the source's name) (converted); summary of the method: as §2
# MDA-MB-231 [4] = experiment: In vitro tumor cell growth inhibition was reported as the concentration that reduces MDA-MB-231/ATCC breast cancer cell growth to 50% of level at the start experiment..; type: functional; details: Homo sapiens, read-out: Log LC50 (the source's name) (converted); summary of the method: as §2
# MDA-MB-435 [5] = experiment: In vitro tumor cell growth inhibition was reported as the concentration that reduces MDA-MB-435 breast cancer cell growth to level at the start experiment.; type: functional, Homo sapiens; summary of the method: as §1
# MDA-MB-231 [6] = experiment: In vitro tumor cell growth inhibition was reported as the concentration that reduces MDA-MB-231/ATCC breast cancer cell growth to level at the start experiment.; type: functional, Homo sapiens; summary of the method: as §1
# M14 [7] = experiment: In vitro tumor cell growth inhibition was reported as the concentration that reduces M14 melanoma cell growth to level at the start experiment.; type: functional, Homo sapiens; summary of the method: as §1
# BT-549 [8] = experiment: In vitro tumor cell growth inhibition was reported as the concentration that reduces BT-549 breast cancer cell growth to 50% of level at the start experiment.; type: functional; details: Homo sapiens, read-out: Log LC50 (the source's name) (converted); summary of the method: as §2
# Malme-3M [9] = experiment: In vitro tumor cell growth inhibition was reported as the concentration that reduces MALME-3M melanoma cell growth to level at the start experiment.; type: functional, Homo sapiens; summary of the method: as §1
# T47D [10] = experiment: In vitro tumor cell growth inhibition was reported as the concentration that reduces T-47D breast cancer cell growth to 50% of level at the start experiment.; type: functional; details: Homo sapiens, read-out: Log LC50 (the source's name) (converted); summary of the method: as §2
# MDA-N [11] = experiment: In vitro tumor cell growth inhibition was reported as the concentration that reduces MDA-N breast cancer cell growth to level at the start experiment.; type: functional, Homo sapiens; summary of the method: as §1
# T47D [12] = experiment: In vitro tumor cell growth inhibition was reported as the concentration that reduces T-47D breast cancer cell growth to level at the start experiment.; type: functional, Homo sapiens; summary of the method: as §1
# Hs-578T [13] = experiment: In vitro tumor cell growth inhibition was reported as the concentration that reduces HS 578T breast cancer cell growth to 50% of level at the start experiment.; type: functional; details: Homo sapiens, read-out: Log LC50 (the source's name) (converted); summary of the method: as §2
# LOX IMVI [14] = experiment: In vitro tumor cell growth inhibition was reported as the concentration that reduces LOXIMVI melanoma cell growth to 50% of level at the start experiment.; type: functional; details: Homo sapiens, read-out: Log LC50 (the source's name) (converted); summary of the method: as §2
# MDA-N [15] = experiment: In vitro tumor cell growth inhibition was reported as the concentration that reduces MDA-N breast cancer cell growth to 50% of level at the start experiment.; type: functional; details: Homo sapiens, read-out: Log LC50 (the source's name) (converted); summary of the method: as §2
# Malme-3M [16] = experiment: In vitro tumor cell growth inhibition was reported as the concentration that reduces MALME-3M melanoma cell growth to 50% of level at the start experiment.; type: functional; details: Homo sapiens, read-out: Log LC50 (the source's name) (converted); summary of the method: as §2
# Tumor Cell line [17] = experiment: In vitro inhibition of cell growth; type: functional, Homo sapiens
# MCF7 [18] = experiment: In vitro tumor cell growth inhibition was reported as the concentration that reduces MCF-7 breast cancer cell growth to 50% of level at the start experiment.; type: functional; details: Homo sapiens, read-out: Log LC50 (the source's name) (converted); summary of the method: as §2
# MCF7 [19] = experiment: In vitro tumor cell growth inhibition was reported as the concentration that reduces MCF-7 breast cancer cell growth to level at the start experiment.; type: functional, Homo sapiens; summary of the method: as §1
# M14 [20] = experiment: In vitro tumor cell growth inhibition was reported as the concentration that reduces M14 melanoma cell growth to 50% of level at the start experiment.; type: functional; details: Homo sapiens, read-out: Log LC50 (the source's name) (converted); summary of the method: as §2
# SK-MEL-2 [21] = experiment: In vitro tumor cell growth inhibition was reported as the concentration that reduces SK-MEL-2 melanoma cell growth to 50% of level at the start experiment.; type: functional; details: Homo sapiens, read-out: Log LC50 (the source's name) (converted); summary of the method: as §2
# Hs-578T [22] = experiment: In vitro tumor cell growth inhibition was reported as the concentration that reduces HS 578T breast cancer cell growth to level at the start experiment.; type: functional, Homo sapiens; summary of the method: as §1
# Tumor Cell line [23] = experiment: Concentration which reduces cell growth to level at the start of the experiment was reported as the mean graph medium for all the cell lines tested in vitro conditions; type: functional, Homo sapiens; summary of the method: as §1
# SK-MEL-5 [24] = experiment: In vitro tumor cell growth inhibition was reported as the concentration that reduces SK-MEL-5 melanoma cell growth to level at the start experiment.; type: functional, Homo sapiens; summary of the method: as §1
# BT-549 [25] = experiment: In vitro tumor cell growth inhibition was reported as the concentration that reduces BT-549 breast cancer cell growth to level at the start experiment.; type: functional, Homo sapiens; summary of the method: as §1
# SK-MEL-2 [26] = experiment: In vitro tumor cell growth inhibition was reported as the concentration that reduces SK-MEL-2 melanoma cell growth to level at the start experiment.; type: functional, Homo sapiens; summary of the method: as §1
compound,measurement,setting,value
Cc1nc2c(o1)C(=O)c1ccccc1/C2=N/c1ccccc1,Log concentration,LOX IMVI [1],-5.6
same,CC50,MDA-MB-435 [2],3.16 µM
same,CC50,SK-MEL-5 [3],5.01 µM
same,CC50,MDA-MB-231 [4],> 100 µM
same,Log concentration,MDA-MB-435 [5],-6
same,Log concentration,MDA-MB-231 [6],-4.7
same,Log concentration,M14 [7],-5.9
same,CC50,BT-549 [8],6.31 µM
same,Log concentration,Malme-3M [9],-5.6
same,CC50,T47D [10],> 100 µM
same,Log concentration,MDA-N [11],-6
same,Log concentration,T47D [12],-5.1
same,CC50,Hs-578T [13],> 100 µM
same,CC50,LOX IMVI [14],6.31 µM
same,CC50,MDA-N [15],3.16 µM
same,CC50,Malme-3M [16],5.01 µM
same,Range,Tumor Cell line [17],2.02
same,CC50,MCF7 [18],> 100 µM
same,Log concentration,MCF7 [19],-5.3
same,CC50,M14 [20],3.98 µM
same,CC50,SK-MEL-2 [21],6.31 µM
same,Log concentration,Hs-578T [22],-5.3
same,Log concentration,Tumor Cell line [23],-5.13
same,Log concentration,SK-MEL-5 [24],-5.6
same,Log concentration,BT-549 [25],-5.5
same,Log concentration,SK-MEL-2 [26],-5.6
Cc1nc2c(o1)/C(=N\c1ccccc1)c1ccccc1C2=O,Range,Tumor Cell line [17],1.44
same,Log concentration,Tumor Cell line [23],-4.62
Cc1nc2c(o1)/C(=N\c1ccccc1)c1ccccc1/C2=N/c1ccccc1,Range,Tumor Cell line [17],0.49
same,Log concentration,Tumor Cell line [23],-4.02
